Mcl1-Bid inh: disrupts binding of human Mcl-1 to Bid peptide; Q07820; 220,000 tested, 0.97% active; TR-FRET Mcl-1/Bid-Dy647 peptide binding, 1536-well; inhibition, % at 21.7 µM;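 active means compounds that cut the binding signal by more than half at the single screening dose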;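 further: His-tagged Mcl-1 with europium anti-His antibody binding Bid BH3 peptide; 0% = Mcl-1 plus peptide wells and 100% = peptide-only wells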
Target sequence (Q07820 whole entry, looked up): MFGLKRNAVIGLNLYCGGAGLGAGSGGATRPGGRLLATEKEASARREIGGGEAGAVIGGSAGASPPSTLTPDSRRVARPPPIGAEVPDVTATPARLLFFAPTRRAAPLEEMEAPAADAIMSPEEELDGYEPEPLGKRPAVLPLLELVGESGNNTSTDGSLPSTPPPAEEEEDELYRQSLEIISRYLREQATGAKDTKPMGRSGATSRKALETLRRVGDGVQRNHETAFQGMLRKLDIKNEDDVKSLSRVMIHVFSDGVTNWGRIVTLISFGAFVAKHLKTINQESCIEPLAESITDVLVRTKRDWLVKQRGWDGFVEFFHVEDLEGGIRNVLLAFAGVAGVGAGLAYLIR
Mcl1-Noxa inh: Mcl-1/Noxa interaction inhibition. AID 1022. TR-FRET Mcl-1/Noxa peptide binding, 2 h. inhibition, % at 21.7 µM. 220,000 tested, 1.5% active;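 active means compounds that cut the protein-peptide binding signal by more than 50% relative to plate controls in a single-dose test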;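 further: His-tagged Mcl-1 with rhodamine Noxa BH3 peptide and terbium anti-His antibody; 0% = Mcl-1 plus Noxa peptide wells and 100% = peptide-only wells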
Hck Nef HTS: blocks Nef-activated human Hck kinase; Recombinant Hck-YEEI plus Nef, Z-Lyte FRET kinase assay; inhibition, % at 20 µM; 220,000 tested, 0.68% active; AID 463187;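 active means Hck-Nef kinase inhibition above about 50%, limit read from the data; inactive means inhibition below that limit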;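 further: 0% = DMSO with Hck plus Nef and 100% = Hck alone without Nef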
Biofilm kill mix: mixture kills Candida albicans biofilm cells. C. albicans biofilm persisters + clotrimazole, fluorescence viability; primary screen in compound mixtures of four per well. 120,000 tested, 0.02% active. inhibition, % at 7.6 µM;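 active means inhibition above 30.3% in the primary screen of four-compound pools, then above 30% when the compound was retested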;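 further: compounds exposed to preformed 24 h biofilms for 48 h; 0% = untreated biofilm control and 100% = clotrimazole plus chlorhexidine kill blank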
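Incubation: 24 h biofilm formation, then 48 h compound exposure, 37 °C | Material: C. albicans biofilms | Buffer or medium: RPMI/MOPS medium, pH 7.0 | Measured by: 2-h Alamar Blue fluorescence, 535/590 nm excitation/emission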
14-3-3 Bad inh: disrupts binding of bovine 14-3-3 zeta to phospho-Bad peptide; TR-FRET 14-3-3zeta/Dy647-pBad peptide displacement, 1 h; inhibition, % at 21.7 µM; 220,000 tested, 0.71% active; AID 781;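 active means inhibition above about 70%, limit read from the data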;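 further: 0% = full 14-3-3 plus peptide FRET controls and 100% = background without 14-3-3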
Target sequence (P63103 whole entry, looked up): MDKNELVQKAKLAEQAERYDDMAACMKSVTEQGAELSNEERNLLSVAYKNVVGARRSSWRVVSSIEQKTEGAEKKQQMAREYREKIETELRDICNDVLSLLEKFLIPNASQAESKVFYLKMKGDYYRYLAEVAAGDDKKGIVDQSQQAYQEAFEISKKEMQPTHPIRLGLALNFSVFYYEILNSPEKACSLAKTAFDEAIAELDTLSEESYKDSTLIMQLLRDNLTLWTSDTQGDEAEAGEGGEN
Bim-Mcl-1: human Bim-Mcl-1 interaction inhibition; Q07820; Bead-based flow cytometry, Bim peptide-Mcl-1 binding; inhibition, % at 10 µM; 190,000 tested, 0.1% active; AID 1009; in the data active means inhibition above about 40%;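 further: 0% = no compound tracer wells and 100% = peptide blocker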
Hck Nef conf: confirmation of Hck-Nef kinase inhibitors; shares compounds with Hck Nef HTS; Recombinant Hck-YEEI:Nef, Z-Lyte FRET kinase assay; calls only at 10 µM; 1,300 tested, 28% active;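 active means average inhibition of at least 50%, with Z-scores no higher than 3 in both the phospho-tyrosine peptide and fluorescence counterscreens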
Numbers without * were called inactive. Rows were chosen to be rich in hits. Some 3.2% of all compounds tested hit in one or more screens of this group.

`CCOC(=O)c1cc(CC)sc1NC(=O)COc1ccc2c(C)cc(=O)oc2c1` gave Mcl1-Bid inh 38, Mcl1-Noxa inh -28, Hck Nef HTS 55*, Biofilm kill mix 19, 14-3-3 Bad inh 17, Bim-Mcl-1 -8 and Hck Nef conf inactive.
COC(=O)c1ccccc1NC(=O)C1CCN(C(=O)c2cc(OC)c(OC)c(OC)c2)CC1 was read as Mcl1-Bid inh 4, Mcl1-Noxa inh -15, Hck Nef HTS -10, 14-3-3 Bad inh 13 and Bim-Mcl-1 -3.
For Oc1cccc2cc3cccc(O)c3c(O)c12 the results were Mcl1-Bid inh -6, Mcl1-Noxa inh 97*, Hck Nef HTS 4, Biofilm kill mix 6, 14-3-3 Bad inh -13 and Bim-Mcl-1 1.
Screening COc1ccccc1N1CCN(C(=O)CSc2nc(C)c(C)c(=O)[nH]2)CC1 returned Mcl1-Bid inh -28, Mcl1-Noxa inh -7, Hck Nef HTS 66*, Biofilm kill mix -5, 14-3-3 Bad inh -4, Bim-Mcl-1 1 and Hck Nef conf inactive.
For O=c1cc(-c2ccccc2)nc2c(-c3ccccc3)c(C(F)(F)F)[nH]n12 the results were Mcl1-Bid inh -28, Mcl1-Noxa inh 30, Hck Nef HTS 57*, Biofilm kill mix 29, 14-3-3 Bad inh -2 and Hck Nef conf inactive.
`O=C(O)CC(NC(=O)Cc1ccc(Cl)cc1)c1ccco1` (stereo not drawn) gave Mcl1-Bid inh 1, Mcl1-Noxa inh 9, Hck Nef HTS -1, Biofilm kill mix 16, 14-3-3 Bad inh 1 and Bim-Mcl-1 0.
`COc1ccccc1C(=O)Nc1ncc2c(n1)CC(c1ccco1)CC2=O` (stereo not drawn) gave Mcl1-Bid inh -8, Mcl1-Noxa inh 54*, Hck Nef HTS 3, 14-3-3 Bad inh 2 and Bim-Mcl-1 -1.
Screening Cc1ccc(OCC(=O)Nc2ccc(N3CCN(C(=O)c4ccco4)CC3)cc2)cc1C returned Mcl1-Bid inh -3, Mcl1-Noxa inh 21, Hck Nef HTS 20, Biofilm kill mix -8, 14-3-3 Bad inh -8 and Bim-Mcl-1 -2.
COc1ccc(NC(=O)CSc2nccn2C)cc1S(N)(=O)=O was read as Mcl1-Bid inh -22, Mcl1-Noxa inh -22, Hck Nef HTS 28, Biofilm kill mix 14, 14-3-3 Bad inh -4 and Bim-Mcl-1 -2.
NC(=S)n1[nH]c(-c2ccc([N+](=O)[O-])cc2)c(N=Nc2cccc(Cl)c2)c1=O was read as Mcl1-Bid inh 82*, Mcl1-Noxa inh 93*, Biofilm kill mix 23, 14-3-3 Bad inh 88*, Bim-Mcl-1 -2 and Hck Nef conf active.
Cc1nc(N)sc1C(=O)NN was read as Mcl1-Bid inh -10, Mcl1-Noxa inh 13, Hck Nef HTS -3, Biofilm kill mix 6 and 14-3-3 Bad inh -11.
Screening Cc1c(O)c(CN2CCCCC2)cc2c3c(c(=O)oc12)CCC3 returned Mcl1-Bid inh -14, Mcl1-Noxa inh -7, Hck Nef HTS 9, 14-3-3 Bad inh -1 and Bim-Mcl-1 0.
For Cc1cccc(Oc2cc(N)cc([N+](=O)[O-])c2)c1 the results were Mcl1-Bid inh -32, Mcl1-Noxa inh 6, Hck Nef HTS -1, 14-3-3 Bad inh 15 and Bim-Mcl-1 -3.
CN(C)c1ccc(NC(=O)/C=C/c2ccccc2Cl)cc1 was read as Mcl1-Bid inh -17, Mcl1-Noxa inh 77*, Hck Nef HTS 2, Biofilm kill mix 22, 14-3-3 Bad inh -5 and Bim-Mcl-1 -3.
For CC1(C)CC(=O)C2=C(C1)c1c(ccc3ccccc13)NC2c1cc([N+](=O)[O-])cc([N+](=O)[O-])c1O (stereo not drawn) the results were Mcl1-Bid inh 11, Mcl1-Noxa inh 46, Hck Nef HTS 51*, Biofilm kill mix 23, 14-3-3 Bad inh 3, Bim-Mcl-1 -2 and Hck Nef conf active.
`CCCCN(C(=O)CN1CC(C)OC(C)C1)c1c(N)n(CC(C)C)c(=O)[nH]c1=O` (stereo not drawn) gave Mcl1-Bid inh -17, Mcl1-Noxa inh 18, Hck Nef HTS 2, Biofilm kill mix 10, 14-3-3 Bad inh -4 and Bim-Mcl-1 -4.
`CCCCOc1ccc(-c2nnc(N)s2)cc1` gave Mcl1-Bid inh -1, Mcl1-Noxa inh -5, Hck Nef HTS 78*, Biofilm kill mix 13, 14-3-3 Bad inh 1, Bim-Mcl-1 -5 and Hck Nef conf active.
Screening Cc1cccn2c(=O)c(/C=N/O)c(Nc3ccccc3F)nc12 returned Mcl1-Bid inh 54*, Mcl1-Noxa inh -29, Hck Nef HTS 70*, Biofilm kill mix 17, 14-3-3 Bad inh 87* and Hck Nef conf inactive.
`N#CC1=C(N)Oc2cc(N)ccc2C1C1CCCCC1` (stereo not drawn) gave Mcl1-Bid inh -2, Mcl1-Noxa inh 10, Hck Nef HTS 51*, 14-3-3 Bad inh -9, Bim-Mcl-1 -2 and Hck Nef conf inactive.
Screening CCOc1ccc(S(=O)(=O)N2CCCCC2)c(C)c1C returned Mcl1-Bid inh 0, Mcl1-Noxa inh 11, Hck Nef HTS 83*, Biofilm kill mix 14, 14-3-3 Bad inh 1, Bim-Mcl-1 -5 and Hck Nef conf inactive.
CC(=O)Nc1ccc(-c2cc(C(=O)O)c3ccc(C)cc3n2)cc1 was read as Mcl1-Bid inh -11, Mcl1-Noxa inh 7, Hck Nef HTS 10, Biofilm kill mix 13 and 14-3-3 Bad inh 0.
`C(=N\Nc1ncnc2sc3c(c12)CCC3)/c1ccncc1` gave Mcl1-Bid inh -35, Mcl1-Noxa inh 4, Hck Nef HTS 51*, 14-3-3 Bad inh -7, Bim-Mcl-1 5 and Hck Nef conf inactive.
`CCN(CC)CCCNC(=S)N(Cc1cccnc1)Cc1cc2cc(C)ccc2[nH]c1=O` gave Mcl1-Bid inh -66, Mcl1-Noxa inh 4, Hck Nef HTS 6, Biofilm kill mix 21 and 14-3-3 Bad inh 5.
`CCOC(=O)CN(c1ccccn1)S(=O)(=O)c1ccc(OC)cc1` gave Mcl1-Bid inh 0, Mcl1-Noxa inh 6, Hck Nef HTS 18, Biofilm kill mix 17, 14-3-3 Bad inh -2 and Bim-Mcl-1 0.
CC(=O)Oc1c(Cl)cc(Cl)cc1/C=C/c1ccc2ccccc2n1 was read as Mcl1-Bid inh -29, Hck Nef HTS -5, 14-3-3 Bad inh -1 and Bim-Mcl-1 -2.
